Laboratory results from ChEMBL document CHEMBL2440047, “Design, synthesis, and structure-activity relationships of azolylmethylpyrroloquinolines as nonsteroidal aromatase inhibitors” (J Med Chem, 2013).
Calls of active or inactive are those of the source. No cut-off for these calls is given here.

Assays:
Aromatase [1] = biological target: T1, Aromatase (Homo sapiens, UniProt P11511); test: Inhibition of CYP19 in human H295R cells using [1beta-3H(N)]-androst-4-ene-3,17-dione at 10 uM after 24 hrs by tritiated water release assay; assay type: cell-based
T1 sequence (P11511 whole entry): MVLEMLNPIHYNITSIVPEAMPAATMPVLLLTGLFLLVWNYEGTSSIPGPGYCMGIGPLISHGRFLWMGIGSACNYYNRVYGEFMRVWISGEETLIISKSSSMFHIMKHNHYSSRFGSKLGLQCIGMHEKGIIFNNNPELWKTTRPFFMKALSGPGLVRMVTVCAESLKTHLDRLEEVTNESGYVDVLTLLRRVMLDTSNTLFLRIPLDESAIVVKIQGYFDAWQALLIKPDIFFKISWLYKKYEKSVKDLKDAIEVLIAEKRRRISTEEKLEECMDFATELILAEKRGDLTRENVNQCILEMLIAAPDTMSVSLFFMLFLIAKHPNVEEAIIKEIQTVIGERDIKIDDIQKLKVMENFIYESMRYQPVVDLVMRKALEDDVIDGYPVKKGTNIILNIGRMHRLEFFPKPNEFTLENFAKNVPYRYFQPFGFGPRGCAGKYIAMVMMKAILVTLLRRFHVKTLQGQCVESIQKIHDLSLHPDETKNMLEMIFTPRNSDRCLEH
Method in brief: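 Cells were then incubated 2 h with 0.5 µM [1β-3H(N)]-androst-4-ene-3,17-dione. Read-out is tritiated water release, expressed as % of untreated cells. Means ± SEM of two independent experiments, each in triplicate.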

Aromatase [2] = biological target: T1, Aromatase; test: Inhibition of aromatase (unknown origin) using 7-methoxy-4-trifluoromethylcoumarin as substrate after 30 mins by fluorimetric analysis
Method in brief: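 Recombinant CYP19 from a high-throughput screening kit, with 7-methoxy-4-trifluoromethylcoumarin as substrate. Enzyme/substrate mix was then added for 30 min at 37 °C before stop reagent. Fluorescence read at λex 410 / λem 530 nm. IC50 given as mean ± SEM of three independent experiments run in duplicate.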

HT-29 = test: Growth inhibition of non-estrogen-sensitive human HT-29 cells after 72 hrs by MTT assay; assay type: functional; settings: HT-29, 72 h
Method in brief: (§1)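 Cells were seeded at 8x10^3 per well and left 18 h at 37 °C, 5% CO2, then exposed 72 h to compound at several concentrations from 10 mM DMSO stocks (final DMSO ≤0.25%). Jurkat, RS4;11 and SEM were grown in RPMI-1640; H295R in DMEM-F12 with 2% FBS plus insulin-transferrin-selenium. Viability read by MTT.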

[3] = Growth inhibition of non-estrogen-sensitive human SEM cells after 72 hrs by MTT assay; assay type: functional; method in brief: as §1
MCF7 [4] = test: Cell cycle arrest in estrogen-sensitive human MCF7 cells assessed as decrease of accumulation at S phase at 6 to 50 uM after 24 hrs using propidium iodide staining by flow cytometry; assay type: functional, cell-based
HeLa [5] = test: Cell cycle arrest in non-estrogen-sensitive human HeLa cells at 6 to 50 uM after 24 hrs using propidium iodide staining by flow cytometry; assay type: functional, cell-based
Jurkat = test: Growth inhibition of non-estrogen-sensitive human Jurkat cells after 72 hrs by MTT assay; assay type: functional; method in brief: as §1
[6] = biological target: T2, Cytochrome P450 11B1, mitochondrial (Homo sapiens, UniProt P15538); test: Inhibition of human CYP11B1 using [1,2-3H]-11-deoxycorticosterone as substrate
T2 sequence (P15538 whole entry): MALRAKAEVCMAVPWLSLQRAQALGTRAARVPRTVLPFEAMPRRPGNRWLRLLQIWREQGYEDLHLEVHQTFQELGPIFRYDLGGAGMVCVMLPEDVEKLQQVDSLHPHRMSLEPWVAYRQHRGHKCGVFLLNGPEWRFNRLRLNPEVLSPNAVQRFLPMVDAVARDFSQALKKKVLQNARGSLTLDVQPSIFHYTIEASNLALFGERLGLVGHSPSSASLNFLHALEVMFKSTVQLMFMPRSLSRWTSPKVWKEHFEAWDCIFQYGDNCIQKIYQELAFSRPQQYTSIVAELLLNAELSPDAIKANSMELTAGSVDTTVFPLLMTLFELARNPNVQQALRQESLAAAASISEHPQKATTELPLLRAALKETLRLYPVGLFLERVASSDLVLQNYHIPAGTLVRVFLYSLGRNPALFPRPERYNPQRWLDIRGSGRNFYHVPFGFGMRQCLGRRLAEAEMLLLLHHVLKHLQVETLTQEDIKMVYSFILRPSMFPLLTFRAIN
Method in brief: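 Hamster fibroblast V79MZh cells expressing human CYP11B1 were incubated with [1,2-3H]-11-deoxycorticosterone substrate and inhibitor at several concentrations. IC50 given as mean ± SEM of three independent experiments run in duplicate.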

NCI-H295R = test: Growth inhibition of estrogen-sensitive human NCI-H295R cells after 72 hrs by MTT assay; assay type: functional; method in brief: as §1
MCF7 [7] = test: Cell cycle arrest in estrogen-sensitive human MCF7 cells assessed as increase of accumulation at G1 phase after 24 hrs using propidium iodide staining by flow cytometry; assay type: functional, cell-based
[8] = biological target: T3, Steroid 17-alpha-hydroxylase/17,20 lyase (Homo sapiens, UniProt P05093); test: Inhibition of human CYP17 expressed in Escherichia coli using progesterone as substrate NADPH as cofactor
T3 sequence (P05093 whole entry): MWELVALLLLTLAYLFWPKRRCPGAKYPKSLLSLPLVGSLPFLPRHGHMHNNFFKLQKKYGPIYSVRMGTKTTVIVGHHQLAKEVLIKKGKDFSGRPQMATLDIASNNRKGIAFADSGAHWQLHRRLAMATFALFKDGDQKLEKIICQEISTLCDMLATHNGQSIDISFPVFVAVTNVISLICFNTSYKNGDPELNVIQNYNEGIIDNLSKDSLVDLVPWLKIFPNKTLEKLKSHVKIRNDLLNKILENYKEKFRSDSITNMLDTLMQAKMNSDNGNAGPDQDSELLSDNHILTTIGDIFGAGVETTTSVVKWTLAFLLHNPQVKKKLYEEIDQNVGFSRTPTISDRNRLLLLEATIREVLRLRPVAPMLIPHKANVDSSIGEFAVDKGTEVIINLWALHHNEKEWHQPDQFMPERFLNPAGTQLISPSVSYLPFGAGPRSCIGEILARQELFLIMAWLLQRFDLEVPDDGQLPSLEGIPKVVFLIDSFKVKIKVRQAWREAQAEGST
Method in brief: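 Cell-free assay using the 50000g sediment of E. coli coexpressing human CYP17 and cytochrome P450 reductase, with progesterone substrate and NADPH cofactor. IC50 given as mean ± SEM of three independent experiments run in duplicate.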

IGROV-1 = test: Growth inhibition of estrogen-sensitive human IGROV1 cells after 72 hrs by MTT assay; assay type: functional; settings: IGROV-1, 72 h; method in brief: as §1
OVCAR-3 = test: Growth inhibition of estrogen-sensitive human OVCAR3 cells after 72 hrs by MTT assay; assay type: functional; settings: OVCAR-3, 72 h; method in brief: as §1
HeLa [9] = test: Growth inhibition of non-estrogen-sensitive human HeLa cells after 72 hrs by MTT assay; assay type: functional; method in brief: as §1
Aromatase [10] = biological target: T1, Aromatase; test: Activation of aromatase in human H295R cells using [1beta-3H(N)]-androst-4-ene-3,17-dione as substrate at 0.1 uM after 24 hrs by tritiated water release assay
[11] = Growth inhibition of non-estrogen-sensitive human RS4:11 cells after 72 hrs by MTT assay; assay type: functional; settings: RS4-11, 72 h; method in brief: as §1
MCF7 [12] = test: Growth inhibition of estrogen-sensitive human MCF7 cells after 72 hrs by MTT assay; assay type: functional; settings: MCF7, 72 h; method in brief: as §1
Aromatase [13] = biological target: T1, Aromatase; test: Inhibition of aromatase in human H295R cells using [1beta-3H(N)]-androst-4-ene-3,17-dione as substrate assessed as residual activity at 10 uM after 24 hrs by tritiated water release assay
HeLa [14] = test: Cell cycle arrest in non-estrogen-sensitive human HeLa cells assessed as increase of accumulation at G2/M phase at 6 to 50 uM after 24 hrs using propidium iodide staining by flow cytometry; assay type: functional, cell-based
MCF7 [15] = test: Cell cycle arrest in estrogen-sensitive human MCF7 cells assessed as increase of accumulation at G2/M phase at 6 to 50 uM after 24 hrs using propidium iodide staining by flow cytometry; assay type: functional, cell-based
HeLa [16] = test: Cell cycle arrest in non-estrogen-sensitive human HeLa cells assessed as decrease of accumulation at G1 and S phase at 6 to 50 uM after 24 hrs using propidium iodide staining by flow cytometry; assay type: functional, cell-based
MCF7 [17] = test: Cell cycle arrest in estrogen-sensitive human MCF7 cells assessed as decrease of accumulation at G1 and S phase at 6 to 50 uM after 24 hrs using propidium iodide staining by flow cytometry; assay type: functional, cell-based
Aromatase [18] = biological target: T1, Aromatase; test: Inhibition of aromatase in human H295R cells using [1beta-3H(N)]-androst-4-ene-3,17-dione as substrate assessed as residual activity at 1 uM after 24 hrs by tritiated water release assay

SMILES | inhibition (INH) (Aromatase [1]) | IC50 (Aromatase [2]) [µM] | GI50 (HT-29) [µM] | GI50 [3] [µM] | GI50 (MCF7 [12]) [µM] | further results
CCn1ccc2c3c(C(=O)O)cc(-c4ccccc4)nc3ccc21 | Not Active | 1.47 |  |  |  | 
CCOC(=O)c1cc(-c2ccc(OC)cc2)nc2c1ccc1[nH]ccc12 | Active | > 10 | 1.9 |  |  | 
c1ccc(-c2cc(Cn3ccnc3)c3ccc4[nH]ccc4c3n2)cc1 | Not Active | 0.0114 | 13.5 | 17 | 23.3 | Activity (MCF7 [4]): Active; Activity (HeLa [5]): inactive; GI50 (Jurkat): 27 µM; IC50 [6]: 0.23 µM; GI50 (NCI-H295R): 36.5 µM; Activity (MCF7 [7]): Dose-dependent effect; IC50 [8]: 0.919 µM; GI50 (IGROV-1): 23.6 µM; GI50 (OVCAR-3): 16.9 µM; GI50 (HeLa [9]): 21.2 µM; Activity (Aromatase [10]): Active; GI50 [11]: 29.6 µM
CCOC(=O)c1cc(-c2ccccc2)nc2c1ccc1c2ccn1CC | Not Active | > 10 | 4.3 | 13 | 18.5 | 
CCn1ccc2c3nc(-c4ccccc4)cc(CO)c3ccc21 | Not Active | > 10 |  |  |  | 
CCOC(=O)c1cc(-c2ccccc2)nc2c1ccc1[nH]ccc12 | Active | > 10 | 17.2 |  |  | 
CCOC(=O)c1cc(C)nc2c1ccc1[nH]ccc12 | Not Active | > 10 |  |  |  | 
COc1ccc(-c2cc(Cn3cncn3)c3ccc4[nH]ccc4c3n2)cc1 | Not Active | > 10 | > 100 | 28.4 | > 100 | GI50 (Jurkat): 39.5 µM; IC50 [6]: > 5 µM; GI50 (NCI-H295R): > 100 µM; IC50 [8]: > 5 µM; GI50 (IGROV-1): 82 µM; GI50 (OVCAR-3): 50.6 µM; GI50 (HeLa [9]): > 100 µM; Activity (Aromatase [10]): Active; GI50 [11]: 43.8 µM
Cc1cc(C(=O)O)c2ccc3[nH]ccc3c2n1 | Not Active | > 10 |  |  |  | Activity (Aromatase [10]): Active
COc1cccc(-c2cc(=O)c3ccc4[nH]ccc4c3[nH]2)c1 |  | 0.59 | 17.7 | 35 | 0.81 | GI50 (Jurkat): 21.2 µM; GI50 (NCI-H295R): 0.7 µM; GI50 (IGROV-1): 0.92 µM; GI50 (OVCAR-3): 0.39 µM; GI50 (HeLa [9]): 38.4 µM; GI50 [11]: 25 µM
CCn1ccc2c3c(Cn4cncn4)cc(-c4ccccc4)nc3ccc21 |  | 0.0133 | 29.5 | 5.5 | 23 | activity at 10 µM (Aromatase [13]): 50.9%; Activity (HeLa [14]): Active; GI50 (Jurkat): 65.8 µM; IC50 [6]: 1.48 µM; GI50 (NCI-H295R): 75.3 µM; IC50 [8]: > 5 µM; GI50 (IGROV-1): 54.3 µM; Activity (MCF7 [15]): Active; GI50 (OVCAR-3): 13.6 µM; GI50 (HeLa [9]): 59.8 µM; GI50 [11]: 2.7 µM; Activity (HeLa [16]): Active; Activity (MCF7 [17]): Active
CCOC(=O)c1cc(-c2ccccc2)nc2ccc3c(ccn3CC)c12 | Not Active | > 10 |  |  |  | 
Cc1cc(CO)c2ccc3[nH]ccc3c2n1 | Not Active | 4.15 |  | 16.2 | 5.7 | 
COc1ccc(-c2cc(C(=O)O)c3ccc4[nH]ccc4c3n2)cc1 | Not Active | > 10 |  |  |  | activity at 1 µM (Aromatase [18]): 10.6%
